Data on one compound can be found in ChEMBL document CHEMBL4011629, “New Disubstituted Quindoline Derivatives Inhibiting Burkitt's Lymphoma Cell Proliferation by Impeding c-MYC Transcription” (J Med Chem, 2017).

Molecules are shown by their SMILES. Activity calls are given as the source filed them. The rule behind the calls is not given here. Some results are limits rather than exact numbers.

The nature of data set [1]: Inhibition of NM23-H2 binding to 5'-biotin labeled c-Myc Pu27 G-quadruplex DNA (unknown origin) […] by ELISA. Summed up:
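Biotin-Pu27 at 100 nM in 10 mM Tris-HCl pH 7.4 with 100 mM KCl was annealed and captured on streptavidin plates. Compound (serial halving from 50 μM in 3% BSA blocking buffer) was preincubated with 250 nM NM23-H2 for 1 h at 25 °C, then added to the DNA at 4 °C overnight. Bound protein was detected with anti-NM23-H2, an HRP secondary and TMB, read at A450; three replicates, DMSO control.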
A general note: An ELISA detects its analyte on a solid surface through an enzyme-linked reagent.

A short description of data set [2]: Stabilization of 5'-FAM/3'-TAMRA labeled c-Myc Pu22 G-quadruplex DNA (unknown origin) assessed as change in melting temperature at 2 uM by FRET assay. The method, boiled down:
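FRET melting of FAM/TAMRA-labelled FPu22T (0.2 μM) in 10 mM Tris-HCl pH 7.4 with 2 mM KCl, ligand 2 μM, in a real-time PCR machine. Excitation 470 nm, emission 530 nm, read every 1 °C from 37 to 99 °C after 30 s hold at each step; ΔTm versus probe alone.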

In data set [3] the test system is Raji. The data set is described as follows: Induction of apoptosis in human Raji cells assessed as early apoptotic cells at 0.5 uM after 48 hrs by Annexin V-FITC/propidium iodide staining based flow cytometry (reference value: 1.8%). The format is functional. The method, boiled down: (§1)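 RAJI cells exposed to compound or control medium for 12 or 48 h were washed in PBS and resuspended in binding buffer. They were stained with FITC annexin V and PI for 15 min in the dark, and fluorescence was measured by flow cytometry.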

For data set [4], the system named is Raji. The data set is described as follows: Induction of apoptosis in human Raji cells assessed as upregulation of p27 expression up to 4 uM after 12 hrs by Western blot method. The format is functional, cell-based. The method, boiled down: (§2)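 After compound exposure (12 h for cell-cycle and apoptosis markers), RAJI cells were lysed in 1% NP-40 buffer. Protein at 50 μg per lane was run on 3–12% SDS-PAGE and transferred to nitrocellulose. Blots were probed with primary antibodies (GAPDH as loading reference) and detected with an HRP secondary and enhanced chemiluminescence.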
(In general: In western blotting, separated proteins are transferred to a membrane and probed.)

For another data set, the system named is CCRF-CEM. The data set is described as follows: Antiproliferative activity against human CCRF-CEM cells after 12 hrs by MTT assay. It is filed as functional, cell-based. Summed up:
(§3)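 RAJI, CCRF-CEM and U266B1 cells were seeded at 5 × 10^3 cells per well and exposed to compound for 12 h, with a DMSO vehicle control. MTT at 0.5 mg/mL was added for 4 h at 37 °C, then lysis solution overnight at 37 °C, and A570 was read. Assays were run in triplicate. IC50 was taken from the percentage survival relative to the negative control.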
In general terms: Tetrazolium assays rely on reduction of a dye to a coloured formazan, in cell work by metabolically active cells.

Data set [5] deals with Raji. The data set is described as follows: Antiproliferative activity against human Raji cells after 48 hrs by MTT assay. It is filed as functional, cell-based. The method, boiled down:
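RAJI cells were seeded at 5 × 10^3 cells per well and treated for 48 h, with a DMSO-matched control. MTT at 0.5 mg/mL was added for 4 h at 37 °C, followed by overnight lysis at 37 °C and absorbance at 570 nm. Each assay was done in triplicate. IC50 came from the dose-dependent percentage survival versus the control.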

Data set [6] is filed under the species Homo sapiens. The data set is described as follows: Stabilization of c-Myc G-quadruplex DNA in human U266B1 cells assessed as downregulation of c-Myc mRNA level up to 4 uM after 12 hrs by RT-PCR method. It is filed as cell-based. Summed up:
(§4)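 RAJI, CCRF-CEM and U266B1 grown in RPMI 1640 with 10% fetal calf serum at 37 °C, plated at 1 × 10^6 cells/well overnight, then treated 12 h with 4, 2, 1 or 0.5 μM (DMSO control). RNA (2 μg) reverse-transcribed with oligo dT18/M-MLV; c-MYC, NM23-H2 and β-actin amplified by real-time PCR, checked on 1.5% agarose.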

The subject of another data set is U-266. Kind of data set: Antiproliferative activity against human U266B1 cells after 12 hrs by MTT assay. The note with it: U-266, 12 h. It is filed as functional, cell-based. Summed up:
as §3

Data set [7] is described as follows: Drug uptake in human Raji cells at 1 uM after 12 to 48 hrs. The format is ADME, cell-based.
Data set [8] concerns Raji. The data set is described as follows: Induction of apoptosis in human Raji cells assessed as late apoptotic cells at 0.5 uM after 12 hrs by Annexin V-FITC/propidium iodide staining based flow cytometry relative to control. The format is functional. Summed up: as §1
Data set [9] has as its system Raji. The data set is described as follows: Antitumor activity against human Raji cells xenografted in NOD/SCID nude mouse assessed as reduction in tumor volume at 30 mg/kg, ip administered once daily for 2 weeks relative to control. The format is functional. The method, boiled down: (§5)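 NOD/SCID mice were implanted subcutaneously in the underarm with RAJI cells (5 × 10^6 per 100 μL of RPMI 1640 with 10% serum). Tumours reached […] after 1 week, and mice were then randomised. […] Tumour volume was recorded daily and tumour weight at the end.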

For data set [10], the system named is Raji. The data set is described as follows: Induction of apoptosis in human Raji cells assessed as late apoptotic cells at 1 uM after 48 hrs by Annexin V-FITC/propidium iodide staining based flow cytometry (reference value: 0.1%). The format is functional. The method, boiled down:
as §1

For data set [11], the system named is Raji. The data set is described as follows: Cell cycle arrest in human Raji cells assessed as accumulation at S phase after 6 hrs by propidium iodide staining based flow cytometry (reference value: 32.2%). The format is functional.
In data set [12] the test system is Raji. Kind of data set: Antitumor activity against human Raji cells xenografted in NOD/SCID nude mouse assessed as reduction in tumor volume at 15 mg/kg, ip administered once daily for 2 weeks relative to control. The format is functional. The method, boiled down: as §5
Data set [13] has as its system Raji. The data set is described as follows: Antitumor activity against human Raji cells xenografted in NOD/SCID nude mouse assessed as reduction in tumor weight at 15 to 30 mg/kg, ip administered once daily for 2 weeks relative to control. It is filed as functional, organism-based. The method, boiled down: as §5
The test system of data set [14] is Raji. Kind of data set: Cell cycle arrest in human Raji cells assessed as accumulation at G2/M phase after 12 hrs by propidium iodide staining based flow cytometry (reference value: 24.4%). The format is functional.
The species named for data set [15] is Homo sapiens. Kind of data set: Stabilization of c-Myc G-quadruplex DNA in human CCRF-CEM cells assessed as downregulation of c-Myc mRNA level at 2 uM after 12 hrs by RT-PCR method relative to control. It is filed as cell-based. The method, boiled down:
as §4

Data set [16] has as its system Raji. The data set is described as follows: Induction of apoptosis in human Raji cells assessed as downregulation of Cyclin D1 expression after 12 hrs by Western blot method. It is filed as functional, cell-based. The method, boiled down: as §2
Data set [17] relates to Raji. The data set is described as follows: Cell cycle arrest in human Raji cells assessed as accumulation at G2/M phase after 6 hrs by propidium iodide staining based flow cytometry (reference value: 24.4%). The format is functional.
The species named for data set [18] is Homo sapiens. The data set is described as follows: Stabilization of c-Myc G-quadruplex DNA in human Raji cells assessed as downregulation of c-Myc protein level at 1 uM by Western blot method. It is filed as cell-based. The note with it: TDE = time-dependent effect. Summed up: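 Western blot of RAJI cells treated either with 1 μM for 6, 12, 24 and 48 h or with graded concentrations for 6 h. Lysed in 1% NP-40, 50 μg protein/lane on 3–12% SDS-PAGE, nitrocellulose, probed for c-MYC, NM23-H2, GAPDH loading control, HRP secondary with ECL; untreated control, three replicates.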

The species entered for data set [19] is Homo sapiens. Kind of data set: Effect on c-Myc DNA translocated chromosome product in human CA46 cells assessed as decrease in amplification of exon-2 up to 4 uM after 12 hrs by RT-PCR method. It is filed as cell-based. The method, boiled down: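 RAJI cells, which retain NHE III1, and CA46 cells, which lack NHE III1 and the P1/P2 promoters, were exposed to graded compound concentrations for 12 h. Total RNA (2 μg) was reverse-transcribed with oligo dT18 and M-MLV. c-MYC exons 1 and 2, NM23-H2 and β-actin were amplified by real-time PCR against untreated cells. Three repeats were done; two-tailed unpaired t-test.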

What is called ΔTm is the change in melting temperature against a reference sample. What is called IC50 is the concentration that gives 50% inhibition. The T/C is the ratio of treated to control. Take `CN(C)CCCNc1c2ccccc2nc2c1oc1ccc(OCC3CCN(C)CC3)cc12`: the inhibition result in data set [1] was “Dose-dependent effect”. In data set [2], the ΔTm stood at 26.6 °C. Moreover, the Activity in the data set with Raji [3] is 12.2%; with Raji [8], 0.2%; with Raji [10], 37%; in the data set on Raji [11], 18.1%; with Raji [14], 29.3%; in the data set listed under Homo sapiens [15], < 20%. The results for the Activity entry with Raji [16], with Raji [17] and in the data set filed under Homo sapiens [18] were “Dose-dependent effect”, 26.8% and “Tde”, respectively. Besides, the outcome with Raji [4] and with Raji [13] was Active. Moreover, the IC50 is 18.1 µM in the data set on CCRF-CEM, 4.7 µM in the data set on Raji [5] and 23 µM in the data set on U-266. The result in the data set filed under Homo sapiens [6] and in the data set listed under Homo sapiens [19] was inactive. Besides, in data set [7], the Drug uptake entry is listed as “Not Active”. Besides, the T/C in the data set with Raji [9] is 26.6%; with Raji [12], 33.3%.
